# PMC3651860 (Journal of the American Chemical Society, 2011)
# “Also recorded” adds a separate entry of the source. Like-named read-outs stand apart in the source and are kept apart here. Primed or numbered codes have the meaning given here. Biotin′ = not defined here; Az8 = not defined here
# Tests used:
# [1] = tested on: Akt1-S473E-T308P; test: Competitive enzyme kinetic assays of Akt1 with triligand; format: biochemical
# Procedure, shortened: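 Akt1 kinase domain (S473E mimic, Hi5 insect-cell expressed, T308-phosphorylated form) assayed at varying peptide-substrate or ATP concentrations across varying test compound concentrations. KM and Vmax were fitted by nonlinear regression. Ki came from negative x-intercepts of Dixon plots (1/v vs [compound], varying ATP), and Ki' from intercepts of Cornish-Bowden plots ([peptide]/v vs [compound], varying peptide). Both are given as mean ± standard deviation.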
# [2] = tested on: Akt-S473E; test: ELISA with immobilized Akt-S473E; format: binding
# Procedure, shortened: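 Akt1-S473E kinase domain, expressed in Hi5 insect cells, was immobilized on Ni-NTA plates. It was incubated with varying concentrations of biotinylated test peptide. Binding signal was normalized to the binding observed at saturation.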
# [3] = tested on: GSK3β; test: ELISA-based binding analysis over a range of kinase concentrations, GSK3β; settings: Figure S18
# [4] = tested on: Akt1; test: ELISA-based binding analysis over a range of kinase concentrations, Akt1; settings: Figure S18
# [5] = tested on: Akt1-S473E-T308P; settings: read-out: KM (literature); ATP; ref 21 (Klein et. al.); cited from earlier work
# [6] = tested on: AKT in fixed OVCAR3 cells; test: Immunocytochemistry; format: cell-based; settings: permeabilized OVCAR3 cells, unstimulated vs EGF+insulin
# Procedure, shortened: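 OVCAR3 cells were left unstimulated or treated with EGF plus insulin, then fixed and permeabilized. They were stained with fluorescein-labelled test compound, and a fluorescein-conjugated anti-Akt monoclonal antibody served as benchmark. Akt localization was imaged by immunofluorescence microscopy.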
# [7] = tested on: Akt1-S473E-T308P; test: Akt1 kinase inhibition test of candidate anchor sequences; format: biochemical; settings: Figure S6
# Target sequence in this assay (P31749 150-480 S473E limits assumed): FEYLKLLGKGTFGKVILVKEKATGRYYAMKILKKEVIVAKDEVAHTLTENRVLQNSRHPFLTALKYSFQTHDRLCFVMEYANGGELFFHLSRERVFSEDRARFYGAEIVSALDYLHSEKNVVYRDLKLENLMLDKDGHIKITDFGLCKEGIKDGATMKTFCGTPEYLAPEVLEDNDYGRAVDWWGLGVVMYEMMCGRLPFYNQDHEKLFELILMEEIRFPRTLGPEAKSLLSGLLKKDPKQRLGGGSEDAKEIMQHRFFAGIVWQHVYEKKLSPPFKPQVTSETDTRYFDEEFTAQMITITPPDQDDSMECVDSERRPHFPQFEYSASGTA
# [8] = biological target: Akt1 kinase domain with the S473E mutation (Akt1-S473E)
molecule,measurement,setting,value
"triligand: tertiary peptide Ac-Az8-RHERI-CONH2 conjugated to the biligand to form a biotinylated branched triligand (chain 1 VFYRLGY; chain 2 FWFLRG; not fully specified; N-terminal azido amino acid Az8 before V, joined through a 1,4-triazole to the Pra of the secondary peptide; C-terminal biotin | N-terminal propargylglycine (Pra) before F, joined through a 1,4-triazo)",inhibitory potency (in words),[1],low micromolar inhibitory potency
same,effect on KM,[1]; ATP is the varied substrate,no effect on KM
same,effect on enzyme Vmax,"[1]; increasing triligand concentration, varied [ATP] or varied [peptide]",reduction in the enzyme Vmax for both substrates
same,effect on KM,[1]; peptide concentration is varied,KM decreases
same,inhibition mode,"[1]; varied [ATP], variable [Triligand]",noncompetitive inhibition
same,inhibition mode,"[1]; varied [ATP], variable [Triligand], listed as Triligand",Noncompetitive
same,inhibition mode,"[1]; varied [Peptide], variable [Triligand]",uncompetitive inhibition
same,"mode of inhibition / inhibitory mechanism, overall",[1]; with respect to ATP and peptide substrates,allosteric mode of inhibition; also recorded: triligand inhibition occurs in a noncompetitive fashion; also recorded: not competitive with respect to either the peptide or ATP binding site; also recorded: allosteric mechanism
same,affinity for Akt1 (in words),[2]; comparison within anchor/biligand/triligand series,only marginally improved over the biligand; also recorded: only a modest affinity improvement
same,"decrease of affinity for GSK3β, biligand to triligand",[3],approximately 2 fold
same,"change of affinity for Akt1, biligand to triligand",[4],increases modestly
"Nc1ncnc2c1ncn2[C@@H]1O[C@H](COP(=O)(O)OP(=O)(O)OP(=O)(O)O)[C@@H](O)[C@H]1O [ATP, reference compound]",Vmax,"[1]; Akt1-S473E-T308P, V vs. [ATP], variable [Triligand], nonlinear regression",98996 ± 8242 pmol/min/mg
same,Km,"[1]; read-out: KM (this work), Akt1-S473E-T308P, nonlinear regression (GraphPad), V vs. [ATP], variable [Triligand]",213 ± 25 µM
same,Km,[5],155 µM
"fluorescein-labeled triligand: fluorescein-labeled triligand employed as an ICC imaging agent (chain 1 VFYRLGY; chain 2 FWFLRG; chain 3 RHERI; N-terminal azido amino acid Az8 before V, joined through a 1,4-triazole to the Pra of the secondary peptide | N-terminal propargylglycine (Pra) before F, joined through a 1,4-triazole to Az8 of the an)",Akt localization in ICC (in words),[6],localization of Akt at the plasma membrane after cell stimulation
Az8-VFYRLGY-CONH2 [anchor peptide],affinity,"[2]; anchor peptide, Akt, assay of this value not stated at the place",> 25 µM
same,inhibition of the Akt1 kinase,[7]; absence of the conjugated small molecule inhibitor (Ac7),~95%
same,inhibition of the Akt1 kinase,[7]; presence of the conjugated small molecule inhibitor (Ac7),~95%
{Ac-Az8}-VFYRLGY-{Biotin′} (reading uncertain; also: printed as Ac-Az8-VFYRLGY-Biotin) [biotinylated anchor peptide Ac-Az8-VFYRLGY-Biotin],Kd,[8],> 25 µM
